Compound activity as filed in PubChem BioAssay.
FXN GAA850 act: frataxin GAA850 promoter activation | 360,000 compounds, 0.56% hits | activation, % at 6 µM | AID 540364 | HEK293 lucGAA850 FXN promoter luciferase reporter, 24 h; percent of 10 µM SAHA response;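 active = activation above the average of all compounds screened plus 3 SD, cutoff fixed separately per campaign, cut at about 7.5% in these data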;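 also: 0% = DMSO wells and 100% = 10 µM SAHA wells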
GalR3 antag: human GalR3 antagonism | O60755 | inhibition, % at 3 µM | HEK293 GalR3-CNG cAMP membrane potential fluorescence; galR3 body fused to GalR1 C-terminus | 360,000 compounds, 0.44% hits;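 active = inhibition above the screen-wide average plus 3 SD, cut at about 13% in these data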;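 also: forskolin and galanin both at EC90 stimulate the cells; cAMP rise reported by CNG channel membrane potential dye signal; 0% = forskolin plus galanin with DMSO and 100% = forskolin alone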
Target sequence (O60755 1-299 limits assumed): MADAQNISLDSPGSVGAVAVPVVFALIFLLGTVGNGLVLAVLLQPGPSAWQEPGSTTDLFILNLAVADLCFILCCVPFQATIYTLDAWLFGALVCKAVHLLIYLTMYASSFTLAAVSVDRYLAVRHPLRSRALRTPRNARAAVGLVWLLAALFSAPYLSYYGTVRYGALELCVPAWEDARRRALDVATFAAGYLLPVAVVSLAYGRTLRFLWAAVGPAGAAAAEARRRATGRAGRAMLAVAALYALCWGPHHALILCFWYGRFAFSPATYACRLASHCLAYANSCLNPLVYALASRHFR
Env fusion inh: blocks HIV Env-driven cell-cell fusion; 360,000 compounds, 1.1% hits; AID 651610; HeLa-JRFL Env/CEM21 cell fusion, luciferase; inhibition, % at 12.3 µM;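 active = mean replicate inhibition score of at least 50 and every replicate individually at or above 50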;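 also: 0% = plate neutral controls and 100% = maraviroc near 300 nM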
NR2E3 ag-1: activates human photoreceptor nuclear receptor NR2E3; GST-NR2E3/biotin-RetCOR TR-FRET, 1536-well; inhibition of corepressor binding, % at 4.78 µM; 320,000 compounds, 0.12% hits; AID 2300;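 active = percent inhibition above the cutoff of mean plus 3 SD of all tested compounds, set per screening campaign, cut at about 20% in these data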;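 also: 0% = DMSO wells and 100% = biotin wells as full block of FRET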
Target sequence (Q9Y5X4 whole entry, looked up): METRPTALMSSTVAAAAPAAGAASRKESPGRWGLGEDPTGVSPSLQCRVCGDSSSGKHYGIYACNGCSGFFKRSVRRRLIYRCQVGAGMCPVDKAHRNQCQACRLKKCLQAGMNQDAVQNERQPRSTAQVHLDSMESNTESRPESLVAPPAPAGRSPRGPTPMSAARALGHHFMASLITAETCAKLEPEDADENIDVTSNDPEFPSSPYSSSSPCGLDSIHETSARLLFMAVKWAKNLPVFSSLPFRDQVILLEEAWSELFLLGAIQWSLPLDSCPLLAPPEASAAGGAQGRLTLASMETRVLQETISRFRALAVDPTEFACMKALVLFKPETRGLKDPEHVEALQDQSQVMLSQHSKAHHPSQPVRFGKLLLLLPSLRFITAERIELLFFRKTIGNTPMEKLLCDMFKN
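Material: NR2E3–RetCOR corepressor complex | Quantity: 1.35 nM GST-tagged NR2E3 final | Schedule: 5 h at 4 °C | Replication: Singlicate compound wells | Reagent: RetCOR corepressor, biotinylated, 7 nM | Controls: Biotin wells as high control, 0.6% DMSO wells as low control | Signal: TR-FRET, Eu(K)-anti-GST donor, streptavidin-D2 acceptor, ex 340, em 617/671 nm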
V-ATPase pHluor: alters yeast V-ATPase proton transport | S. cerevisiae, pHLuorin cytosolic pH fluorescence | response, % at 10 µM | 350,000 compounds, 0.37% hits | AID 504577; in the data active = response mostly above about 7.3%, no sharp cut-off; inactive = mostly below about 5.4%; also: actives read high
NR2E3 ag-2: activates human NR2E3 receptor; AID 602229; 360,000 compounds, 0.35% hits; Q9Y5X4; CHO-S Gal4-NCOR/VP16-NR2E3 two-hybrid, luciferase; inhibition of corepressor binding, % at 3.98 µM;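 active = inhibition above the mean of all tested compounds plus 3 SD, cut at about 70% in these data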;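 also: 0% = DMSO with NR2E3 transfected cells and 100% = cells lacking NR2E3 construct; higher means lower luciferase signal from less NR2E3 corepressor binding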
* marks the source's active call; other numbers are inactive results; . = no result shown; [ ] = dose if it differs, or a comment. Shown are actives, neighbours in structure and some others; about 2.2% of the full set was active somewhere.

SMILES | FXN GAA850 act | GalR3 antag | Env fusion inh | NR2E3 ag-1 | V-ATPase pHluor | NR2E3 ag-2
COC(=O)[C@]1(Cc2ccccc2)N[C@H](CN(C)S(=O)(=O)c2ccc(C(F)(F)F)cc2)[C@@H]2C(=O)N(Cc3ccccc3)C(=O)[C@@H]21 | -2.1 | -7.5 | 69.5* | . | -2.4 | 3.4
COc1ccc(CN(C)C[C@@H]2Oc3ccc(NC(=O)Nc4ccc(OC)cc4)cc3C(=O)N([C@H](C)CO)C[C@@H]2C)cc1 | . | . | 63.0*[16.7 µM] | . | . | .
C[C@H](CO)N1C[C@H](C)[C@H](CN(C)Cc2ccccc2)OCCCC[C@H](C)Oc2ccc(NC(=O)Nc3ccc(F)cc3)cc2C1=O | . | . | 56.1*[16.7 µM] | . | . | .
O=C(CSc1nc(-c2ccccc2)c(-c2ccccc2)[nH]1)N1CCN(S(=O)(=O)c2ccccc2)CC1 | 0.3 | -4.8 | 84.3* | -1.7 | 0.3 | -1.6
C[C@H](CO)N1C[C@H](C)[C@@H](CN(C)Cc2ccncc2)Oc2ccc(NC(=O)CCN3CCOCC3)cc2CC1=O | . | . | 1.6[16.7 µM] | . | . | .
Cc1nc(N2CCOCC2)c2c(C)c(C(=O)Nc3ccc(F)cc3Cl)sc2n1 | 0.9 | 13.5* | 2.2 | 2.0 | 6.0 | -10.0
COCC(=O)Nc1ccc2c(c1)[C@H]1C[C@@H](CC(=O)N[C@@H](C)c3ccccc3)O[C@@H](CO)[C@H]1O2 | . | . | 4.3[16.7 µM] | . | . | .
C[C@@H]1CN([C@@H](C)CO)C(=O)c2cc(NC(=O)C3CC3)ccc2O[C@@H]1CN(C)C(=O)Nc1cccc2ccccc12 | . | . | 25.7[16.7 µM] | . | . | .
C[C@@H]1CN([C@H](C)CO)C(=O)c2cccc(NC(=O)c3ccncc3)c2O[C@H]1CN(C)CC1CCCCC1 | . | . | 93.4*[16.7 µM] | . | . | .
CCC(C)C(=O)Nc1ccc(S(=O)(=O)N2CCCC2)cc1 (stereo not drawn) | 0.2 | -11.0 | 2.5 | 0.8 | 2.9 | -5.1
C[C@@H]1CN([C@@H](C)CO)C(=O)c2cc(C#Cc3ccccc3F)cnc2O[C@@H]1CN(C)S(=O)(=O)c1ccccc1F | . | . | 56.2*[16.7 µM] | . | . | .
O=C(NCC[C@H]1CC[C@H](NC(=O)c2cccnc2)[C@H](CO)O1)Nc1ccc(F)cc1 | . | . | -24.3[16.7 µM] | . | . | .
C[C@H]1CN([C@@H](C)CO)C(=O)Cc2cc(NC(=O)Cc3ccccc3)ccc2O[C@H]1CN(C)CC1CCCCC1 | . | . | 2.3[16.7 µM] | . | . | .
CN(C)S(=O)(=O)c1ccc(N2CCCC2)c(C(=O)NCCc2ccc(F)cc2)c1 | 1.9 | -0.4 | 74.6* | 3.0 | -2.6 | 6.7
Cc1ccsc1/C=N/Nc1cccc(C(=O)O)c1 | 2.8 | -4.4 | 67.6* | -3.3 | -2.0 | -241.3
COc1ccc(COCC23N=C4SCc5ccccc5CN4[C@H](c4ccccc4O2)[C@H]3COC(=O)c2ccccc2)cc1 | . | . | 69.3*[16.7 µM] | . | . | .
COc1ccccc1N1CCN(CCOc2c(OC)cccc2OC)CC1 | -4.6 | -8.7 | 62.7* | -0.6 | 12.4 | -0.6
C[C@@H]1CCCCO[C@H](CN(C)Cc2ccc3c(c2)OCO3)[C@H](C)CN([C@@H](C)CO)C(=O)c2cc(NS(=O)(=O)c3ccccc3)ccc2O1 | . | . | -18.3[16.7 µM] | . | . | .
CCc1ccc(NC(=O)c2cc(S(=O)(=O)N3CCCC3)c[nH]2)cc1 | -1.3 | . | . | 0.2 | -1.1 | -18.0
COCC(=O)N(C)C[C@H]1Oc2cc(-c3ccncc3)ccc2S(=O)(=O)N([C@@H](C)CO)C[C@@H]1C | . | . | -6.8[16.7 µM] | . | . | .
O=C(C[C@H]1C[C@@H]2c3cc(NC(=O)C4CCOCC4)ccc3O[C@@H]2[C@@H](CO)O1)NCc1ccccc1F | . | . | 82.0*[16.7 µM] | . | . | .
COc1ccc(CN(C)C[C@@H]2OCCCC[C@@H](C)Oc3ccc(NC(=O)Cc4ccccc4)cc3C(=O)N([C@H](C)CO)C[C@@H]2C)cc1 | . | . | -11.6[16.7 µM] | . | . | .
Cc1ccc(S(=O)(=O)N[C@@H]2CC[C@@H](CCn3cc(-c4ccccc4F)nn3)O[C@H]2CO)cc1 | . | . | -14.4[16.7 µM] | . | . | .
COC(=O)C1=C(C)N(Cc2cccc(C(F)(F)F)c2)C(=NCc2ccc(OC)cc2)NC1c1ccccc1 (stereo not drawn) | . | -5.7 | 55.1* | . | . | .
O=C(Nc1cccc(F)c1)c1cc(S(=O)(=O)N2CCC(C(=O)O)CC2)ccc1F | 0.5 | -4.6 | 76.7* | 0.8 | -0.1 | 10.1
SMILES | FXN GAA850 act | GalR3 antag | Env fusion inh | NR2E3 ag-1 | V-ATPase pHluor | NR2E3 ag-2
C[C@H]1CN([C@@H](C)CO)C(=O)c2cc(Br)cnc2O[C@@H]1CN(C)CC1CCOCC1 | . | . | -1.7[16.7 µM] | . | . | .
CS(=O)(=O)N(Cc1ccc(Cl)cc1)c1ccc(C(=O)NCCC2=CCCCC2)cc1 | -2.0 | -4.1 | 85.3* | -3.0 | 1.2 | 9.9
Cc1ccc(S(=O)(=O)Nc2cccc3c2O[C@H](CN(C)S(=O)(=O)c2ccccc2)[C@H](C)CN([C@H](C)CO)C3=O)cc1 | . | . | 6.8[16.7 µM] | . | . | .
COc1ccccc1CN1C(=O)c2ccccc2[C@](Cc2ccccc2I)(C(=O)NCc2ccccc2)[C@@H]1c1ccc(CO)cc1 | . | . | 60.5*[16.7 µM] | . | . | .
CCN(CC(=O)NC1CCS(=O)(=O)C1)Cc1nc2c(Br)cc(Br)cc2c(=O)[nH]1 (stereo not drawn) | 0.2 | -0.3 | -10.5 | 16.7 | 1.2 | -10.2
COc1ccc2ccccc2c1CNC(C)c1ccccc1 (stereo not drawn) | 1.0 | -10.8 | 16.6 | -0.3 | 0.7 | 15.6
CO[C@H](C(=O)N(C)C[C@H]1OCc2ccccc2-c2c(n(C)c3ccccc23)C(=O)N([C@H](C)CO)C[C@@H]1C)c1ccccc1 | . | . | 0.7[16.7 µM] | . | . | .
C[C@@H]1CN([C@@H](C)CO)C(=O)c2cc(Br)cnc2O[C@H]1CN(C)Cc1ccncc1 | . | . | -21.5[16.7 µM] | . | . | .
O=C(Nc1c2c(nn1-c1ccc(F)cc1)CS(=O)C2)c1ccco1 (stereo not drawn) | 2.7 | 2.1 | -2.5 | 1.7 | 3.8 | -0.6
C[C@@H]1CN([C@H](C)CO)C(=O)c2cc(C3=CCCC3)cnc2O[C@@H]1CN(C)C(=O)Nc1cccc(F)c1 | . | . | 15.6[16.7 µM] | . | . | .
COc1ccc(NC(=O)Nc2ccc3c(c2)C(=O)N([C@H](C)CO)C[C@H](C)[C@H](CN(C)Cc2ccc(C(F)(F)F)cc2)OCCCC[C@H](C)O3)cc1 | . | . | 63.6*[16.7 µM] | . | . | .
CCNC(=O)Nc1ccc2c(c1)C(=O)N(C)[C@@H]1CC[C@@H](CC(=O)NCC3CCCCC3)O[C@@H]1CO2 | . | . | 56.6*[16.7 µM] | . | . | .
Cc1noc(C)c1NC(=O)Nc1ccc2c(c1)C(=O)N([C@@H](C)CO)C[C@H](C)[C@H](CN(C)C(=O)Nc1ccc(C(F)(F)F)cc1)OCCCC[C@H](C)O2 | . | . | 1.4[16.7 µM] | . | . | .
C[C@H](CO)N1C[C@H](C)[C@H](CN(C)CC2CC2)OCCCC[C@H](C)Oc2ccc(NC(=O)Nc3cccc4ccccc34)cc2C1=O | . | . | 62.0*[16.7 µM] | . | . | .
Cc1ccc(C(=O)N2CCN(c3ccc(NC(=S)NC(=O)Cc4ccccc4)cc3)CC2)cc1 | -3.0 | -5.6 | 40.3 | 1.4 | 2.5 | 72.0*
O=C(COc1cccc(NC(=O)c2ccco2)c1)c1ccc(F)cc1 | 0.3 | -2.0 | . | -0.1 | 18.7* | -42.7
